Source: PubChem BioAssay (several laboratories)
SENP8 block-1: blocks human SENP8 cleavage of Nedd8 substrate. Q96LD8. inhibition, % at 20 µM. 360,000 tested, 0.64% active. recombinant SENP8, Nedd8 substrate fluorescence; in the data active means inhibition mostly above about 40%, no sharp cut-off; inactive means mostly below about 27%
SENP8 block-2: inhibitors of human SENP8 protease | 330,000 tested, 1.2% active | AID 2540 | purified SENP8, Z-RLRGG-aminoluciferin cleavage, luminescence | inhibition, % at 10 µM | Q96LD8; in the data active means inhibition above about 50%
SENP1 inh: inhibitors of human SENP1 SUMO protease catalytic domain; Q9P0U3; recombinant SENP1 catalytic domain, CyPet-SUMO1-YPet FRET cleavage; inhibition, % at 10 µM; 360,000 tested, 0.21% active;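 active means inhibition at least 30% at 10 µM, raw YFP signal under a set limit, fluorescence ratio 0.5 to 1.5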;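 further: 0% = enzyme with DMSO and 100% = no enzyme wells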
Target sequence (Q9P0U3 419-644 limits assumed): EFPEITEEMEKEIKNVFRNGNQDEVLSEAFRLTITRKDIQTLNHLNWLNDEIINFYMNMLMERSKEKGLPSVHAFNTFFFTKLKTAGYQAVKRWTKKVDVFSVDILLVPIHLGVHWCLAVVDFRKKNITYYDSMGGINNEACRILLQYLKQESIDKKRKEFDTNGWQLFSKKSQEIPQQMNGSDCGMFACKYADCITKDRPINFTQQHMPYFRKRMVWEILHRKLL
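system = hSENP1 catalytic domain, recombinant | reagent = SFCypet-SUMO1-SFYpet substrate at 25 nM | doses = one dose per compound, 10 µM, 0.5% DMSO | incubation = enzyme reaction for 50 min at room temperature, dark | measured by = FRET, CFP and YFP emission | controls = no-enzyme low, enzyme-DMSO high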
HSP90 inh: HSP90 refolding inhibition in rabbit reticulocyte lysate | inhibition, % at 5.6 µM | 290,000 tested, 0.91% active | AID 1789 | luciferase refolding luminescence, 3 h;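 active means inhibition above the screen-wide mean plus 3 SD, computed separately per campaign, cut at about 16% in these data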;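 further: 0% = DMSO wells and 100% = 60 µM geldanamycin wells; inhibitors lower the luminescence because luciferase stays unfolded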
SENP6 block: blocks the human protease SENP6; Q9GZR1; Recombinant SENP6 catalytic domain, aminoluciferin luminescence; inhibition, % at 10 µM; 330,000 tested, 1.8% active; AID 2599;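 active means inhibition above about 50% at the single tested dose, limit read from the data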;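 further: plate controls were DMSO wells with enzyme for no effect and DMSO wells lacking enzyme for full effect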
SENP7 inh: SENP7 protease inhibition; Q9BQF6; recombinant SENP7, Z-RLRGG-aminoluciferin luminescence, 40 min; inhibition, % at 5 µM; 330,000 tested, 1.5% active;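 active means inhibition above about 50% at the single test dose, limit read from the data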;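 further: plate controls were DMSO with enzyme for no effect and no enzyme buffer wells for full effect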
Target sequence (Q9BQF6 706-1050 limits assumed): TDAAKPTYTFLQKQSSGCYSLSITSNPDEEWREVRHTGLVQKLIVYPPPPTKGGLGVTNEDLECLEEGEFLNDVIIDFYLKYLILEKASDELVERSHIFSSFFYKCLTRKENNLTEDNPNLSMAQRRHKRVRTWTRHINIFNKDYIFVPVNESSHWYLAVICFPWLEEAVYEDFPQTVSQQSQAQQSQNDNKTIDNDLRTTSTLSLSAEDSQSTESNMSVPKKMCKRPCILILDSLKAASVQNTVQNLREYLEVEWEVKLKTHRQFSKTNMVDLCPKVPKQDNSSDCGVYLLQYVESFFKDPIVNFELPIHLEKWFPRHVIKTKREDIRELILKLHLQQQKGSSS
HSP90 confirm: confirmation of HSP90 inhibitors | shares compounds with HSP90 inh | rabbit reticulocyte lysate, luciferase refolding luminescence, 3 h | inhibition, % at 5.9 µM | 2,300 tested, 64% active | AID 1846; in the data active means inhibition above about 18%;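 further: 0% = vehicle wells and 100% = reference inhibitor wells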
luciferase ctr: blocks native firefly luciferase in HSP90 counter-screen | shares compounds with HSP90 inh | purified native firefly luciferase, luminescence | inhibition, % at 5.9 µM | 2,300 tested, 48% active | AID 1847;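 active means inhibition above the mean inhibition of all tested sample wells plus 3 SD, cut at about 10% in these data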;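 further: 0% = DMSO with luciferase and 100% = wells lacking luciferase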
Numbers without * were called inactive. Only some compounds are listed: those with a hit (about 2.9% of all), similar ones and a draw of the others.

`COc1ccc(C(=O)Nc2ccc3[nH]ncc3c2)cc1` gave SENP8 block-1 12, SENP8 block-2 7, SENP1 inh 0, HSP90 inh 14, SENP6 block 10 and SENP7 inh 3.
`O=C(Nc1cccc2nsnc12)c1ccc(-c2cccc(Cl)c2)o1` gave SENP8 block-1 -370, SENP8 block-2 12, SENP1 inh 9, HSP90 inh 17*, SENP6 block 32, SENP7 inh 9, HSP90 confirm 2 and luciferase ctr -9.
`COc1ccc(-c2csc(NC(=S)NC(=O)/C=C/c3ccc(C(C)C)cc3)n2)cc1OC` gave SENP8 block-1 13, SENP8 block-2 3, SENP1 inh 1, HSP90 inh 19*, SENP6 block 2, SENP7 inh -2, HSP90 confirm 13 and luciferase ctr 0.
Screening C=C(c1cn(C(C)=O)c2ccccc12)c1cn(C(C)=O)c2ccccc12 returned SENP8 block-1 -6 and SENP1 inh -3.
`CCCCC(=O)Nc1nc2ccc(C(=O)OC)cc2s1` gave SENP8 block-1 -8, SENP8 block-2 -12, SENP1 inh -6, HSP90 inh 41*, SENP6 block -36, SENP7 inh -12, HSP90 confirm 59* and luciferase ctr -16.
Screening CCOC(=O)/C(C#N)=C\c1cc(C)n(-c2ccccc2)c1C returned SENP8 block-1 -95, SENP8 block-2 -17, SENP1 inh -5, HSP90 inh 50*, SENP6 block -30, SENP7 inh 3, HSP90 confirm 63* and luciferase ctr 62*.
Screening Cc1csc(SCC(=O)Nc2ccc3[nH]c(=O)[nH]c3c2)n1 returned SENP8 block-1 -15, SENP8 block-2 -2, SENP1 inh -12, SENP6 block 0 and SENP7 inh 2.
Cc1c(C(=O)Nc2cccc(F)c2)cnn1-c1ccccc1 was read as SENP8 block-1 10, SENP8 block-2 35, SENP1 inh 1, HSP90 inh 1, SENP6 block 48 and SENP7 inh 41.
`COc1cc(OC)c(OC)cc1/C=C1\CCC(C2CCCC2)C1=O` (centres undefined) gave SENP8 block-1 -215, SENP8 block-2 -2, SENP1 inh -35, HSP90 inh 0, SENP6 block -13 and SENP7 inh -3.
Screening Cc1nc2c(-c3ccc(Cl)cc3)cnn2c(N)c1-c1ccc(F)cc1 returned SENP8 block-1 -270, SENP8 block-2 -21, SENP1 inh -1, HSP90 inh 69*, SENP6 block 1, SENP7 inh -11, HSP90 confirm 67* and luciferase ctr 68*.
Cc1c(OCc2ccccc2)c(=O)ccn1Cc1ccccc1 was read as SENP8 block-1 16, SENP8 block-2 0, SENP1 inh 1, HSP90 inh 20*, SENP6 block -7, SENP7 inh 4, HSP90 confirm -7 and luciferase ctr -17.
CCSc1nc(O)cc(=O)[nH]1 was read as SENP8 block-1 13, SENP8 block-2 -11, SENP1 inh 3, HSP90 inh -2, SENP6 block -11 and SENP7 inh -2.
NC(=O)c1ccsc1NC(=O)c1cccs1 was read as SENP8 block-1 -106, SENP8 block-2 -1, SENP1 inh -9, HSP90 inh 2, SENP6 block -12 and SENP7 inh 3.
`CCCCn1nc(C(=O)NCC2COc3ccccc3O2)c2ccccc2c1=O` (centres undefined) gave SENP8 block-1 -1, SENP8 block-2 -1, SENP1 inh 2, SENP6 block -3 and SENP7 inh 4.
For CC(C)(C)C(=O)N1CCc2cc(-c3csc(N)n3)ccc21 the results were SENP8 block-1 -18, SENP8 block-2 5, SENP1 inh -2, HSP90 inh 57*, SENP6 block 35, SENP7 inh 12, HSP90 confirm 76* and luciferase ctr 70*.
`Cc1ccc(NC(=O)C2CCN(S(=O)(=O)c3ccc4c(c3)C(C)(C)C(=O)N4C)CC2)c(C)c1` gave SENP8 block-1 8, SENP8 block-2 -6, SENP1 inh 0, HSP90 inh 0, SENP6 block 4 and SENP7 inh 16.
For CCN(CC)CCOC(=O)c1ccc(NC(=O)CCCN2C(=O)S/C(=C/c3ccc(OC)cc3)C2=S)cc1 the results were SENP8 block-1 21, SENP8 block-2 -9, SENP1 inh -16, HSP90 inh 34*, SENP6 block 9, SENP7 inh 1, HSP90 confirm 30* and luciferase ctr -26.
Screening CS(=O)(=O)N1CCC(Oc2cccc(C(=O)NCCCC3CCCC3)c2)CC1 returned SENP8 block-1 9, SENP8 block-2 -2, SENP1 inh 0, HSP90 inh 29*, SENP6 block 10, SENP7 inh 6, HSP90 confirm -7 and luciferase ctr -11.
For COc1ccc(/C=N/NC(=O)CNS(=O)(=O)c2ccccc2)cc1 the results were SENP8 block-1 9, SENP8 block-2 6, SENP1 inh 2, SENP6 block -17 and SENP7 inh 4.
`Cc1cccc(/C=N/n2c(C)nnc2C)c1` gave SENP8 block-1 13, SENP8 block-2 -11, SENP1 inh 0, HSP90 inh -4, SENP6 block -10 and SENP7 inh -12.
Screening CCCCn1c(SC(C)C(N)=O)nc2cc(C(=O)OC)ccc2c1=O (centres undefined) returned SENP8 block-1 -79, SENP8 block-2 -2, SENP1 inh 0, HSP90 inh 28*, SENP6 block -14, SENP7 inh 10, HSP90 confirm -2 and luciferase ctr -6.
CCN(CC)c1ccc2cc(-c3nc4ccccc4[nH]3)c(=O)oc2c1 was read as SENP8 block-1 -322, SENP8 block-2 51*, SENP1 inh -21, HSP90 inh 35*, SENP6 block 69*, SENP7 inh 95*, HSP90 confirm 68* and luciferase ctr 67*.
Screening CCOC(=O)N1CCN(Cc2ccc3c(c2)OCO3)CC1 returned SENP8 block-1 16, SENP8 block-2 -14, SENP1 inh 1, HSP90 inh 0, SENP6 block 0 and SENP7 inh 7.
C(=N\Nc1nc2ccccc2s1)/c1ccc2c(c1)OCO2 was read as SENP8 block-1 -238, SENP8 block-2 55*, SENP1 inh -2, HSP90 inh -4, SENP6 block 67* and SENP7 inh 89*.
